High-throughput results from PubChem BioAssay.
PREPL inh: inhibitors of human prolyl oligopeptidase-like enzyme PREPL; 320,000 tested, 0.68% active; recombinant PREPL, fluorescence polarization activity-based probe; inhibition, % at 5.96 µM; Q4J6C6; in the data active = inhibition above about 43%;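 note: 0% = enzyme with DMSO and 100% = wells lacking enzyme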
MEKK3 PB1 HTS: raises or lowers MEK5 binding to the human MEKK3 PB1 domain; Q99759; bead-based flow cytometry, Alexa488-MEK5 binding to MEKK3; actives lie on both sides; 0 = blocked by unlabeled MEK5, 100 = vehicle; binding response (% of control), % at 10 µM; 290,000 tested, 1.4% active; AID 1529;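 active = binding response more than 3 SD above or below the average of its plate-row segment, actives on both sides; inconclusive = wells at one plate position flagged as instrument error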;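 note: Alexa488 bead fluorescence after subtracting the streptavidin-only scavenger bead signal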
MEKK2mut PB1 HTS: signal of MEK5 binding to mutant human MEKK2 PB1 domain; bead flow cytometry, Alexa488-MEK5 binding to MEKK2 mutant; percent response, % at 10 µM; 290,000 tested, 0.35% active; AID 1530; in the data active = percent response above about 24%, passing the limit was not always enough
MEKK2 WT-MEK5: raises or lowers MEK5 binding to wildtype human MEKK2 PB1 domain | Q9Y2U5 | bead flow cytometry, Alexa488-MEK5 binding to MEKK2 WT; actives lie on both sides | binding response (% of control), % at 10 µM | 290,000 tested, 1.1% active | AID 1531; in the data active = binding response below about 67% or above about 130%; inconclusive = no clear call, values can overlap the other calls; inactive = in between
UBC13 polyUb: inhibitors of human UBC13 polyubiquitin chain formation. 330,000 tested, 0.47% active. AID 485273. P61088. inhibition, % at 20 µM. TR-FRET; in the data active = inhibition above about 45%, passing the limit was not always enough; inconclusive = no clear call, values can overlap the other calls
Apaf-1 inh: inhibitors of human Apaf-1 apoptosome; 330,000 tested, 0.71% active; AID 489030; reconstituted apoptosome caspase-3 activity, DEVD-Rh110 fluorescence; inhibition, % at 20 µM; O14727; active = inhibition of at least 40% at 20 µM;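 note: plate controls were DMSO wells for no effect and DEVD-CHO caspase inhibitor wells for full effect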
Target sequence (O14727 whole entry, looked up): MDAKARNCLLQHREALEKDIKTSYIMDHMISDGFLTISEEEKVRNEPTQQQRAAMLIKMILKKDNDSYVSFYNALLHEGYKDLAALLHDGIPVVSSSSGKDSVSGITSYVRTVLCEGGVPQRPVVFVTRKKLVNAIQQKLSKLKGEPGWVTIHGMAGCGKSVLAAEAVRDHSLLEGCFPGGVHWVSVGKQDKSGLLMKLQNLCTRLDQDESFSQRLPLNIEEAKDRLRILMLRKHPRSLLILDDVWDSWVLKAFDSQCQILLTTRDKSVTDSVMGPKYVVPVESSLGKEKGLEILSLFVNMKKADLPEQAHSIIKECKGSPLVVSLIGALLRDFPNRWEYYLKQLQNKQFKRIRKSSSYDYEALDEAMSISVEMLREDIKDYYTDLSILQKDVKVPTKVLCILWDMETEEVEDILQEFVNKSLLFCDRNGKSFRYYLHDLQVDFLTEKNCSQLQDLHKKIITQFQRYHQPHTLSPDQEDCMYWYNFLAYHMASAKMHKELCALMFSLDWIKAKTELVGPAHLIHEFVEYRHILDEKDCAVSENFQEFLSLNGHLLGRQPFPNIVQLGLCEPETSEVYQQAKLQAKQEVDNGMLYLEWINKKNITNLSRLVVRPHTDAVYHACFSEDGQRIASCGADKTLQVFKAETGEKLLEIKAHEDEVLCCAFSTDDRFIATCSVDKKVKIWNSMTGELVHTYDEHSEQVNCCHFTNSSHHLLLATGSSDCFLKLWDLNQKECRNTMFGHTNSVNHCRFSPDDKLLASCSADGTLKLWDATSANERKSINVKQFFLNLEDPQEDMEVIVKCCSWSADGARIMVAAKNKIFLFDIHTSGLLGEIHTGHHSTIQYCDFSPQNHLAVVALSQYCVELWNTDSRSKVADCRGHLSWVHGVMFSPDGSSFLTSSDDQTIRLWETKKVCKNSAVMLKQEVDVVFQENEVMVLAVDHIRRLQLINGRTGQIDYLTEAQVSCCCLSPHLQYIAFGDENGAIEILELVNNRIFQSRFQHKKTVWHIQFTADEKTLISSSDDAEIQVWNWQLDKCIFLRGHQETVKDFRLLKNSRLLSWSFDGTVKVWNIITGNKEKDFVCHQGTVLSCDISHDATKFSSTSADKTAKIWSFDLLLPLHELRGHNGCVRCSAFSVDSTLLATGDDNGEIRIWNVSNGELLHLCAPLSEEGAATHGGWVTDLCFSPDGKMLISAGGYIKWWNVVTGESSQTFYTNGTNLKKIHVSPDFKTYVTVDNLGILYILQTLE
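Assay system: Apoptosome proteins | Medium: pH 7.5 Hepes buffer with CHAPS, BSA, DTT | Also added: Cytochrome c and DEVD-Rh110 substrate | Times: 30 min plus 50 min, RT | Detection: Rhodamine 110 fluorescence at Ex 480/Em 540 nm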
Casp3 UBC13 ctr: counter-screen for UBC13 inhibitors: human caspase-3 inhibition; inhibition, % at 20 µM; shares compounds with UBC13 polyUb; Recombinant caspase-3, Caspase-Glo 3/7 luminescence, 60 min; AID 488856; 1,400 tested, 4% active;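 active = mean inhibition across replicates above about 26%, limit read from the data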;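 note: plate controls were DMSO with caspase-3 for no effect and DMSO wells lacking enzyme for full effect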
UBC13 confirm: human UBC13 polyubiquitin inhibition, confirmed; inhibition, % at 10 µM; shares compounds with UBC13 polyUb; UBC13 polyubiquitination, TR-FRET, biochemical; 1,400 tested, 68% active; in the data active = inhibition above about 45%; inconclusive = no clear call, values can overlap the other calls
The depositor's hits bear a star; u = inconclusive; x = no result shown. Only some compounds are listed: those with a hit (about 3.1% of all), similar ones and a draw of the others.

SMILES	PREPL inh	MEKK3 PB1 HTS	MEKK2mut PB1 HTS	MEKK2 WT-MEK5	UBC13 polyUb	Apaf-1 inh	Casp3 UBC13 ctr	UBC13 confirm
CCC(=O)NC(c1cc(Cl)c2ccccc2c1O)C1CC1 (centres undefined)	-1	x	x	x	84*	9	-1	72*
CC(C)N1CCc2c(sc(NC(=O)c3nc4ccccc4s3)c2C(N)=O)C1	8	107	6	106	2	11	x	x
COC(=O)C1CCN(C(=O)COC(=O)CNC(=O)c2ccc(Cl)cc2Cl)CC1	7	x	x	x	-6	-1	x	x
NNc1nc2sc3c(c2c(=O)n1Cc1ccccc1)CCC3	0	124	20	118	-18	1	x	x
CN1CCCC(CC2c3ccccc3Sc3ccccc32)C1 (centres undefined)	-47	x	x	x	46*	23	0	27
O=C(NC1=NCCS1)c1cc(-c2ccc(-c3ccccc3)cc2)nc2ccccc12	-3	98	6	100	15	-8	x	x
COc1cc(C(=O)NCCNc2nc3ccc(C)cc3cc2C#N)cc(OC)c1OC	7	99	0	102	5	5	x	x
COc1ccc([N+](=O)[O-])cc1NC1CCN(C(=O)c2cccs2)CC1	3	104	5	108	-15	18	x	x
Cn1c(=O)cc(SCC(=O)N2CCN(C3CCCCC3)CC2)c2ccccc21	2	x	x	x	66*	-2	-2	u
O=C(Oc1ccc(Br)cc1C(=S)N1CCOCC1)c1ccc([N+](=O)[O-])cc1[N+](=O)[O-]	3	97	-4	103	-13	7	x	x
COc1ccc(-c2cc3ccccc3oc2=O)cc1NC(=S)NC(=O)c1ccc2c(c1)OCCO2	1	99	0	100	49*	-12	0	46*
CC(=O)NCc1ccc(C(=O)CN2C(=O)NC3(CCCCC3C)C2=O)s1 (centres undefined)	x	x	x	x	-5	-14	x	x
COc1cc(/C=C2\C(=N)N3N=C(N4CCOCC4)SC3=NC2=O)ccc1OC(=O)c1ccccc1	40	100	0	94	-26	6	x	x
O=C(C1=C(O)C(=O)N(CC2CCCO2)C1c1ccccc1F)c1ccco1 (centres undefined)	3	101	0	98	-1	1	x	x
Cc1ccc(N(C(=O)c2snc(C(N)=O)c2N)C(C(=O)NC2CCCC2)c2ccco2)cc1 (centres undefined)	x	100	-7	95	80*	15	-4	92*
CCn1c2ccccc2c2nc3ccccc3nc21	1	103	-3	94	66*	7	48*	-1
Cc1cc[n+](-c2[nH]c(=O)sc2/C=N/N=C(\[O-])c2ccncc2)cc1	2	100	3	103	-42	3	x	x
CCN(CC)S(=O)(=O)c1ccc(C(=O)NNC(=O)C2CCN(S(=O)(=O)c3ccc(Cl)cc3)CC2)cc1	-3	97	-1	97	78*	5	0	77*
CCCC(C(=O)NC(C)(C)C)N(C(=O)c1snc(C(N)=O)c1N)c1ccc2c(c1)OCCO2 (centres undefined)	0	91	-7	87	65*	-2	-3	86*
CCc1cccc(NC(=O)CSC2=NS(=O)(=O)c3ccccc32)c1	-5	101	-1	100	47*	-13	0	25
CCCCOc1ccc(CNn2c(C)nc3ccccc3c2=O)cc1	2	112	2	107	75*	11	0	82*
CN1CCN(C(=O)C2CCN(c3ncnc4c3nc3n4CCCCC3)CC2)CC1	-2	98	-4	96	86*	-4	5	101*
O=C(CCN1C(=O)/C(=C/c2ccccc2Cl)SC1=S)NCCCN1CCOCC1	-36	103	6	116	45*	8	0	61*
Cc1ccc(-n2c(C)nn(CC3CC3)c2=O)cc1	-1	97	-3	97	13	-3	x	x
COC(=O)CSc1ncnc2scc(-c3ccccc3)c12	19	106	-1	103	9	-3	x	x
SMILES	PREPL inh	MEKK3 PB1 HTS	MEKK2mut PB1 HTS	MEKK2 WT-MEK5	UBC13 polyUb	Apaf-1 inh	Casp3 UBC13 ctr	UBC13 confirm
O=c1cc(CN2CCc3ccccc32)nc2sccn12	5	89	-3	92	1	-1	x	x
Cn1c(SCC(=O)NCc2ccccc2)ncc(C(=O)Nc2ccccc2)c1=O	7	x	x	x	63*	6	96*	62*
O=C(CCCCCn1c(=O)[nH]c2ccccc2c1=O)NCCCN1CCN(c2ccccc2F)CC1	3	x	x	x	63*	7	-1	53*
CCOC(=O)Cn1c(=O)oc2ccc(C)cc21	3	95	-1	99	-16	1	x	x
CC(=O)NC(c1cccs1)c1cc(Cl)c2ccccc2c1O (centres undefined)	11	x	x	x	71*	8	-2	58*
C=CCCCCCCCCC(=O)N1CCN(c2cc3c(cc2F)c(=O)c(C(=O)O)cn3CC)CC1	14	100	-1	97	47*	13	-2	16
CC1(C)CC(=O)C=C(c2cccc(O)c2)C1	-2	x	x	x	-13	2	x	x
CCOc1ccc(NC(=S)N=Nc2c(O)[nH]c3ccccc23)cc1	11	84	-14	86	61*	14	3	77*
c1ccc(-c2cc3ccccc3nc2N2CCCC2)cc1	-17	95	-3	98	5	9	x	x
CCOc1ccc2nc(N(CCCN(C)C)C(=O)c3ccc(S(=O)(=O)N4CCCC4)cc3)sc2c1	-5	106	16	124	27	12	x	x
COCCN(Cc1ccco1)C(=O)C1CCCN(c2ncnc3c2nc2n3CCCCC2)C1 (centres undefined)	5	98	4	99	0	4	x	x
O=C1OCCN1C(=O)[C@H]1[C@H](c2ccc(Cl)cc2)C(c2cccc(Cl)c2)=NN1c1ccccc1	4	86	-5	87	50*	17	-2	u
NC(=O)CCCn1c(C(=O)c2cc(Cl)c(N)c(Cl)c2)c2ccc(C(F)(F)F)cc2[n+]1[O-]	6	x	x	x	97*	14	1	93*
COc1ccc(N(C(=O)c2snc(C(N)=O)c2N)C(C(=O)NC2CCCC2)c2ccc3ncccc3c2)cc1 (centres undefined)	26	100	-1	96	48*	15	-1	48*
COc1cccc(NC(=O)c2cnc(SCC(=O)NCc3ccc4c(c3)OCO4)n(C)c2=O)c1	-18	x	x	x	56*	5	98*	50*
